Assay results reported in ChEMBL document CHEMBL1131251, “Inhibition of in vitro and in vivo HIV replication by a distamycin analogue that interferes with chemokine receptor function: a candidate for chemotherapeutic and microbicidal application” (J Med Chem, 1998).

Legend:
Settings in all cases: HEK293; concentration not given here
[1] = biological target: C-C chemokine receptor type 5 (Homo sapiens) (UniProt P51681); assay: The compound was tested for inhibition of Chemokine (RANTES) binding against C-C chemokine receptor type 5 transfected in HEK 293 cells; format: cell-based
C-C chemokine receptor type 5 (Homo sapiens), sequence (P51681 whole entry, looked up): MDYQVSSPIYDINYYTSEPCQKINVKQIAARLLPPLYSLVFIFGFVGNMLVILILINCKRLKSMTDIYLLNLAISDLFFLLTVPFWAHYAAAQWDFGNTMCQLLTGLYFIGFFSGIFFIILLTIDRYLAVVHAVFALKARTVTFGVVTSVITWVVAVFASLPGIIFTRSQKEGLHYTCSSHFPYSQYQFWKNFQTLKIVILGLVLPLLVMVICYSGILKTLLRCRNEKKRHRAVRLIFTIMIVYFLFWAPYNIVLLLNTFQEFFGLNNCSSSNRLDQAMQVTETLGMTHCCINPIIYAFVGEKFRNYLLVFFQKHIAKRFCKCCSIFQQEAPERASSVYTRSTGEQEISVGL
Method in brief: (§1)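 CCR5 stably transfected HEK-293 cells at 1 × 10^6 cells/mL in RPMI 1640, 1% BSA, 5 mM HEPES pH 8.0. Constant radiolabeled chemokine (0.2 ng/assay) plus competitor at a single 200 μM concentration. Rotated 45 min at room temperature, spun through a 10% sucrose/PBS cushion, and cell-bound radioactivity gamma-counted. Inhibition measured against a drug-free control; triplicate, n ≥ 2.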

[2] = test system: CXCR2 (Homo sapiens); assay: The compound was tested for inhibition of Chemokine (IL-8) binding against CXCR2 transfected in HEK 293 cells
[3] = biological target: C-C chemokine receptor type 5 (Homo sapiens) (UniProt P51681); assay: The compound was tested for inhibition of Chemokine (MIP-1Alpha) binding against C-C chemokine receptor type 5 transfected in HEK 293 cells; format: cell-based
Method in brief: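 Competition binding in HEK-293 cells transfected with the named receptor, at 1 × 10^6 cells/mL in RPMI 1640 with 1% BSA and 5 mM HEPES pH 8.0. Cells were mixed with 0.2 ng/assay radiolabeled chemokine plus test compound at a single concentration of 200 μM, rotated 45 min at room temperature, then spun through a 10% sucrose/PBS cushion. Cell-bound radioactivity was gamma-counted; triplicates, n ≥ 2; t-test against a drug-free control.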

[4] = test system: CXCR2 (Homo sapiens); assay: The compound was tested for inhibition of Chemokine r (IL-8) binding against CXCR2 transfected in HEK 293 cells
[5] = biological target: C-C chemokine receptor type 5 (Homo sapiens) (UniProt P51681); assay: The compound was tested for inhibition of Chemokine (MIP-1Beta) binding against C-C chemokine receptor type 5 transfected in HEK 293 cells; format: cell-based; method in brief: as §1

SMILES | inhibition [1] [%] | inhibition [2] [%] | inhibition [3] [%] | inhibition [4] [%] | inhibition [5] [%]
Cn1cc(NC(=O)c2cc(NC(=O)Nc3c[nH]c(C(=O)Nc4cc(C(=O)Nc5ccc(S(=O)(=O)O)c6cccc(S(=O)(=O)O)c56)n(C)c4)c3)c[nH]2)cc1C(=O)Nc1ccc(S(=O)(=O)O)c2cccc(S(=O)(=O)O)c12 | -3.1 | 5.4 | 6.5 | – | –
Cn1cc(N)cc1C(=O)Nc1ccc(S(=O)(=O)O)c2cc(S(=O)(=O)O)ccc12 | -1 | – | 9.5 | 0.3 | 6.6
